Where a chain is given by its changes, count along the chain named. ≈ marks a conversion by molar mass, not a printed value. Calls of active or inactive are those of the source. The rule behind the calls is not given here.

One series concerns LNCaP. Kind of series: Antiproliferative activity against human LNCAP expressing AR assessed as reduction in cell viability incubated for 6 days by CCK-8 assay. As to conditions: 144 h. The class given is functional, cell-based. The method in brief: (§1)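 Cell proliferation assay run on LNCaP/AR, VCaP, 22Rv1, PC-3 and L-02 cells, with PC-3 and L-02 serving as AR-independent toxicity controls. IC50 fitted in GraphPad Prism 5 as the mean of at least two experiments, each in duplicate. Deviations under 35%.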
On the technique in general: Tetrazolium assays rely on reduction of a dye to a coloured formazan, in cell work by metabolically active cells.

Series [1] deals with VCaP. As to the kind of experiment: Antiproliferative activity against human VCaP expressing AR assessed as reduction in cell viability incubated for 6 days by CCK-8 assay. It counts as functional, cell-based. As to conditions: 144 h. An outline of the steps: as §1
The subject of a further series is CWR22R. As to the kind of experiment: Antiproliferative activity against human 22Rv1 expressing AR assessed as reduction in cell viability incubated for 6 days by CCK-8 assay. It counts as functional, cell-based. As to conditions: 22Rv1, 144 h. The method in brief:
as §1

The next series has as its system PC-3. As to the kind of experiment: Cytotoxicity against human PC3 assessed as reduction in cell viability incubated for 6 days by CCK-8 assay. As to conditions: PC-3, 144 h. It counts as cell-based. The method in brief:
as §1

Another series deals with L02. Kind of series: Cytotoxicity against human L02 assessed as reduction in cell viability incubated for 6 days by CCK-8 assay. As to conditions: L02, 144 h. It counts as cell-based. An outline of the steps: as §1
Series [2] concerns the target T1, Androgen receptor (Homo sapiens) (UniProt P10275).
T1 sequence (whole entry): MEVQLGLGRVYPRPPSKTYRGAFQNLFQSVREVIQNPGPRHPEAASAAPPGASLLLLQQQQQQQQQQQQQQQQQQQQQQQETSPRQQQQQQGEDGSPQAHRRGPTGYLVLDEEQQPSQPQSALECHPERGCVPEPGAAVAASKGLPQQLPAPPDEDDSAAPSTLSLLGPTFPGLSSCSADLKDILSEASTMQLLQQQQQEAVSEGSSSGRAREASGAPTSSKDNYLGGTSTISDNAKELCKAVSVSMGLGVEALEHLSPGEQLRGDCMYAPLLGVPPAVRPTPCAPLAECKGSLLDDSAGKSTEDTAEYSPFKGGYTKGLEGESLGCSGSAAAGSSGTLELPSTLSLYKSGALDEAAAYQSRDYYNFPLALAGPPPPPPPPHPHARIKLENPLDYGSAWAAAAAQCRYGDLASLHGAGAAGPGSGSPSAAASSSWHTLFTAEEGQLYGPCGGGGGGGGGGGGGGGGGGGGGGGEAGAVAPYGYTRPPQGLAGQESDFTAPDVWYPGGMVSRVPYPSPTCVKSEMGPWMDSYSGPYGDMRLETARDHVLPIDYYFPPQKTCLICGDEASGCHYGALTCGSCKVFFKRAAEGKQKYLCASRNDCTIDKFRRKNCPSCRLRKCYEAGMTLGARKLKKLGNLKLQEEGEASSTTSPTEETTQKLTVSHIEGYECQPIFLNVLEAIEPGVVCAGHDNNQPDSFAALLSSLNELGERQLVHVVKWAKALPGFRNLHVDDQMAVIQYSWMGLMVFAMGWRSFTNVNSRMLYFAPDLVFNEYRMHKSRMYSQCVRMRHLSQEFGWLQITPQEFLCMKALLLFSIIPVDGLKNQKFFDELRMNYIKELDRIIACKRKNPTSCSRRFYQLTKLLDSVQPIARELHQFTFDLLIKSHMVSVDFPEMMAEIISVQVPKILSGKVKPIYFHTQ
As to the kind of experiment: Inhibition of AR in human HEK293 cells assessed as decrease in receptor transactivation at 10 uM incubated for 24 hrs by dual luciferase reporter gene assay. It counts as cell-based. The method in brief: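 HEK 293 cells transiently co-transfected with wt-AR expression vector and an androgen-responsive luciferase reporter construct. Cells given 2 nM testosterone plus 10 µM test compound (final concentrations). Read-out by luciferase, mean ± SD, n = 3.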

Series [3] deals with VCaP. Kind of series: Inhibition of AR splice variant 7 mutant expression in human VCaP cells at 10 to 30 uM incubated for 24 hrs by Western blot analysis analysis. The class given is functional, cell-based. An outline of the steps: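 LNCaP, VCaP and 22Rv1 cells grown in medium with 10% (v/v) FBS. Treated with compounds or DMSO for 24 h. AR-full and AR splice-variant protein then assessed by western blot.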
Background: Immunoblotting shows a protein as a band on a membrane.

Series [4] has as its target Bromodomain-containing protein 4 (Homo sapiens) (UniProt O60885). Kind of series: Inhibition of BRD4 (unknown origin) by alpha-screen assay.
Series [5] addresses T1, Androgen receptor (Homo sapiens). Kind of series: Inhibition of AR (unknown origin) transfected in human PC3 cells assessed as receptor transactivation at 0.1 to 30 uM incubated for 24 hrs by dual luciferase reporter gene assay. The class given is cell-based. A general note: Reporter assays use an easily measured gene product as a stand-in for the process of interest.
Series [6] concerns T2, Androgen receptor (Homo sapiens), P10275 [F877L].
T2 sequence (whole entry): T1 sequence (whole entry) with F877L
As to the kind of experiment: Inhibition of AR F876L mutant (unknown origin) transfected in human PC3 cells assessed as receptor transactivation at 0.1 to 30 uM incubated for 24 hrs by dual luciferase reporter gene assay. The class given is cell-based.

The target in series [7] is T1, Androgen receptor (Homo sapiens). As to the kind of experiment: Inhibition of EGFP-tagged AR (unknown origin) transfected in human WPMY1 cells assessed as reduction in R1881-induced nuclear translocation of AR at 20 uM incubated for 24 hrs by Hoechst 33342 staining based fluorescence microscopy. It counts as cell-based. An outline of the steps: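 WPMY-1 cells transfected with EGFP-tagged wt-AR or AR-F876L. Treated with vehicle or 20 µM compound, with or without 0.5 nM R1881, for 24 h. Nuclei labelled with Hoechst 33342 and AR localisation imaged by fluorescence.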

A short description of series [8]: Solubility of compound in PBS incubated for 24 hrs by HPLC analysis. The class given is physicochemical. An outline of the steps: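 Solubility determined in PBS at 25 ℃ by the saturation shake-flask method. Quantified against calibration curves.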

For `C[C@@H](Cn1ccc(-c2ccc(C#N)c(Cl)c2)n1)Nc1cccc2ncccc12`, the IC50 with LNCaP stood at 1080 nM; with VCaP [1], 730 nM; in the series with CWR22R, 3.92 µM; in the series on PC-3, 7.96 µM; in the series with L02, 16.6 µM. Further, the inhibition entry (in series [2]; with VCaP [3]; in [5]; in series [6]; in series [7]) was “Active” throughout. In addition, in series [4], the inhibition result was “inactive”. The solubility at 24 h in series [8] is < 2.52 µM.
With `C[C@@H](Cn1ccc(-c2ccc(C#N)c(Cl)c2)n1)Nc1ncnc2nc[nH]c12`, the IC50 in the series on LNCaP is 960 nM; in the series on VCaP [1] it was 640 nM; in the series on CWR22R, 4.24 µM; in the series on PC-3 it was 14.1 µM; in the series on L02, 27.9 µM. Further, the inhibition result (in series [2]; in the series on VCaP [3]; in series [5]; in [6]; in series [7]) was “Active” each time. In addition, the inhibition result in series [4] is “inactive”. Besides, the solubility at 24 h in series [8] is 24.5 µM (≈ 9.27 µg/mL).

As usually defined, the IC50 is the concentration needed to halve the response being measured. As usually defined, the solubility is the dissolved amount per volume that the medium holds. Low values mean a poorly soluble substance, high ones a readily soluble substance.

Values taken from ChEMBL document CHEMBL4359895, “Discovery and biological evaluation of darolutamide derivatives as inhibitors and down-regulators of wild-type AR and the mutants” (Eur J Med Chem, 2019).
